# Test results published in ChEMBL document CHEMBL1156178, “Discovery of novel 6,6-heterocycles as transient receptor potential vanilloid (TRPV1) antagonists” (J Med Chem, 2010).
# Active and inactive are the calls of the source. The rule behind the calls is not given here.
# Experiments:
# [1] = biological target: Transient receptor potential cation channel subfamily V member 1 (Homo sapiens, UniProt Q8NER1); assay: Antagonist activity at human recombinant TRPV1 expressed in HEK293 cells assessed as inhibition of capsaicin-induced calcium mobilization by FLIPR assay
# [2] = Solubility in 0.1 N HCL after 4 hrs by HPLC/MS analysis; assay type: physicochemical
# [3] = AUC (0 to 24 hrs) in rat at 10 mg/kg, po; assay type: ADME, organism-based; set-up: time < 24 hr, dose 10 mg/kg, route oral; details: plasma
# hERG (KCNH2) = hERG (KCNH2) (Homo sapiens, UniProt Q12809); assay: Inhibition of human ERG expressed in COS7 cells at 10 uM by electrophysiology assay; assay type: cell-based, COS-7; details: COS7 cells expressing human ERG
# [4] = Inhibition of PKA at 10 uM
# [5] = Tmax in rat at 1 mg/kg, iv and 1 mg/kg, po; assay type: ADME, organism-based; details: in vivo
# [6] = Oral bioavailability in rat at 1 mg/kg; assay type: ADME, organism-based; details: in vivo
# [7] = Plasma concentration in complete Freund's adjuvant treated Sprague-Dawley rat at 1 mg/kg, po qd for 2 days administered 24 hrs after CFA challenge after 2 hrs last post dose; assay type: ADME, organism-based; set-up: dose 1 mg/kg, route oral
# Rattus norvegicus [8] = assay: Induction of hyperthermia in Sprague-Dawley rat at 3 mg/kg, po after 1 hr; assay type: organism-based; set-up: dose 3 mg/kg, route oral; details: in vivo
# [9] = Volume of distribution in rat at 1 mg/kg, iv and 1 mg/kg, po; assay type: ADME, organism-based; details: in vivo
# [10] = Tmax in rat at 10 mg/kg, po; assay type: ADME, organism-based; set-up: dose 10 mg/kg, route oral; details: in vivo
# [11] = Plasma concentration in complete Freund's adjuvant treated Sprague-Dawley rat at 3 mg/kg, po qd for 2 days administered 24 hrs after CFA challenge after 2 hrs last post dose; assay type: ADME, organism-based; set-up: dose 3 mg/kg, route oral
# [12] = Tmax in rat at 100 mg/kg, po; assay type: ADME, organism-based; set-up: dose 100 mg/kg, route oral; details: in vivo
# [13] = Ratio of drug level in brain to plasma in rat at 3 mg/kg, po after 1 hr; assay type: ADME, organism-based; set-up: dose 3 mg/kg, route oral
# [14] = biological target: Mitogen-activated protein kinase 14 (Homo sapiens) (UniProt Q16539); assay: Inhibition of p38alpha at 10 uM
# [15] = Fraction unbound in rat plasma; assay type: ADME, cell-free
# Homo sapiens [16] = species: Homo sapiens; assay: Protein binding in human plasma; details: read-out: PPB (converted)
# [17] = Plasma concentration in complete Freund's adjuvant treated Sprague-Dawley rat at 10 mg/kg, po qd for 2 days administered 24 hrs after CFA challenge after 2 hrs last post dose; assay type: ADME, organism-based; set-up: dose 10 mg/kg, route oral
# [18] = Plasma concentration in carrageenan treated rat at 3 mg/kg, po administered 2 hrs after carrageenan challenge measured after 1 hr; assay type: ADME, organism-based; set-up: dose 3 mg/kg, route oral
# Homo sapiens [19] = species: Homo sapiens; assay: Fraction unbound in human plasma
# [20] = biological target: Epidermal growth factor receptor (Homo sapiens) (UniProt P00533); assay: Inhibition of EGFR at 10 uM
# [21] = Cmax in rat at 10 mg/kg, po; assay type: ADME, organism-based; set-up: dose 10 mg/kg, route oral; details: in vivo
# [22] = Plasma concentration in complete Freund's adjuvant treated Sprague-Dawley rat at 10 mg/kg, po qd for 3 days administered 24 hrs after CFA challenge after 2 hrs last post dose; assay type: ADME, organism-based; set-up: dose 10 mg/kg, route oral
# Rattus norvegicus [23] = assay: Induction of hyperthermia in Sprague-Dawley rat at 3 mg/kg, po qd for 4 days; assay type: organism-based; set-up: dose 3 mg/kg, route oral; details: in vivo, 96 h
# [24] = Equilibrium solubility in at pH 7.4; assay type: physicochemical; details: buffer
# [25] = Plasma concentration in complete Freund's adjuvant treated Sprague-Dawley rat at 1 mg/kg, po qd for 3 days administered 24 hrs after CFA challenge after 2 hrs last post dose; assay type: ADME, organism-based; set-up: dose 1 mg/kg, route oral
# [26] = Plasma concentration in complete Freund's adjuvant treated Sprague-Dawley rat at 1 mg/kg, po administered 24 hrs after CFA challenge after 2 hrs post dose; assay type: ADME, organism-based; set-up: dose 1 mg/kg, route oral
# [27] = Tmax in rat at 1 mg/kg, po; assay type: ADME, organism-based; set-up: dose 1 mg/kg, route oral; details: in vivo
# [28] = Plasma concentration in complete Freund's adjuvant treated Sprague-Dawley rat at 3 mg/kg, po administered 24 hrs after CFA challenge after 2 hrs post dose; assay type: ADME, organism-based; set-up: dose 3 mg/kg, route oral
# [29] = AUC (0 to 24 hrs) in rat at 1 mg/kg, po; assay type: ADME, organism-based; set-up: time < 24 hr, dose 1 mg/kg, route oral; details: plasma
# [30] = Plasma concentration in carrageenan treated rat at 0.3 mg/kg, po administered 2 hrs after carrageenan challenge measured after 1 hr; assay type: ADME, organism-based; set-up: dose 0.3 mg/kg, route oral
# [31] = Clearance in rat at 1 mg/kg, iv and 1 mg/kg, po; assay type: ADME, organism-based; details: in vivo
# Rattus norvegicus [32] = assay: Induction of hyperthermia in Sprague-Dawley rat at 3 mg/kg, po after 10 hrs; assay type: organism-based; set-up: dose 3 mg/kg, route oral; details: in vivo
# [33] = AUC (0 to 24 hrs) in rat at 100 mg/kg, po; assay type: ADME, organism-based; set-up: time < 24 hr, dose 100 mg/kg, route oral; details: plasma
# [34] = Half life in rat at 1 mg/kg, iv and 1 mg/kg, po; assay type: ADME, organism-based; details: in vivo
# [35] = Cmax in rat at 1 mg/kg, po; assay type: ADME, organism-based; set-up: dose 1 mg/kg, route oral; details: in vivo
# [36] = biological target: Transient receptor potential cation channel subfamily V member 1 (Rattus norvegicus, UniProt O35433); assay: Inhibition of rat TRPV1 at pH 5 to 5.5
# [37] = Plasma concentration in complete Freund's adjuvant treated Sprague-Dawley rat at 3 mg/kg, po qd for 3 days administered 24 hrs after CFA challenge after 2 hrs last post dose; assay type: ADME, organism-based; set-up: dose 3 mg/kg, route oral
# Rattus norvegicus [38] = assay: Analgesic activity against CFA-induced inflammatory pain in Sprague-Dawley rat assessed as reversal of decrease in weight bearing at 10 mg/kg, po qd for 3 days administered 24 hrs after CFA challenge; assay type: functional, organism-based; set-up: dose 10 mg/kg
# LLC-PK1 = assay: Efflux ratio of permeability from […] in MDR1 transfected pig LLC-PK1 cells; assay type: ADME, cell-based, Sus scrofa
# [39] = biological target: Insulin receptor (Homo sapiens) (UniProt P06213); assay: Inhibition of insulin receptor at 10 uM
# [40] = biological target: Protein kinase C alpha type (Homo sapiens) (UniProt P17252); assay: Inhibition of PKCalpha at 10 uM
# Rattus norvegicus [41] = assay: Analgesic activity in po dosed rat assessed as reversal of carrageenan-induced thermal hyperalgesia administered 2 hrs after carrageenan challenge; assay type: functional, organism-based
# [42] = biological target: Mitogen-activated protein kinase 3 (Homo sapiens, UniProt P27361); assay: Inhibition of human ERK1
# MDR1 = assay: Apparent permeability across pig LLC-PK1 cells expressing MDR1; assay type: ADME, cell-based, Sus scrofa
# Rattus norvegicus [43] = assay: Analgesic activity in rat assessed as complete reversal of carrageenan-induced thermal hyperalgesia at 3 mg/kg, po administered 2 hrs after carrageenan challenge; assay type: functional, organism-based; set-up: dose 3 mg/kg
# [44] = Cmax in rat at 100 mg/kg, po; assay type: ADME, organism-based; set-up: dose 100 mg/kg, route oral; details: in vivo
# [45] = Plasma concentration in carrageenan treated rat at 1 mg/kg, po administered 2 hrs after carrageenan challenge measured after 1 hr; assay type: ADME, organism-based; set-up: dose 1 mg/kg, route oral
# [46] = Metabolic stability in rat liver microsomes assessed as compound remaining at 1 uM after 10 mins by LCMS analysis; assay type: ADME, Microsome; details: read-out: Activity
# In short: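 Compound (1 μM) incubated at 37 °C with 0.5 mg/mL male pooled rat liver microsomes; NADPH added to start the reaction. Aliquots were taken at 0 and 10 min and quenched into ice-cold acetonitrile with internal standard, then centrifuged. Parent was monitored as the M+1 ion by ESI-LCMS in selected-ion mode. Percent remaining was taken as the 10 min/0 min signal ratio, corrected by internal-standard recovery.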
# [47] = biological target: Voltage-gated L-type calcium channel (Rattus norvegicus, UniProt P22002+Q02485+P27732); assay: Inhibition of rat L-type calcium channel
# Rattus norvegicus [48] = assay: Liver blood flow in rat at 1 mg/kg, iv and 1 mg/kg, po; assay type: ADME, organism-based; details: in vivo
# [49] = Protein binding in rat plasma; assay type: ADME, cell-free; details: read-out: PPB (converted)
# [50] = Plasma concentration in complete Freund's adjuvant treated Sprague-Dawley rat at 10 mg/kg, po administered 24 hrs after CFA challenge after 2 hrs post dose; assay type: ADME, organism-based; set-up: dose 10 mg/kg, route oral
# Rattus norvegicus [51] = species: Rattus norvegicus; assay: Analgesic activity against carrageenan-induced thermal hyperalgesia in rat; assay type: functional; details: read-out: MED
# Sequence of Transient receptor potential cation channel subfamily V member 1 (Homo sapiens, UniProt Q8NER1) (Q8NER1 whole entry): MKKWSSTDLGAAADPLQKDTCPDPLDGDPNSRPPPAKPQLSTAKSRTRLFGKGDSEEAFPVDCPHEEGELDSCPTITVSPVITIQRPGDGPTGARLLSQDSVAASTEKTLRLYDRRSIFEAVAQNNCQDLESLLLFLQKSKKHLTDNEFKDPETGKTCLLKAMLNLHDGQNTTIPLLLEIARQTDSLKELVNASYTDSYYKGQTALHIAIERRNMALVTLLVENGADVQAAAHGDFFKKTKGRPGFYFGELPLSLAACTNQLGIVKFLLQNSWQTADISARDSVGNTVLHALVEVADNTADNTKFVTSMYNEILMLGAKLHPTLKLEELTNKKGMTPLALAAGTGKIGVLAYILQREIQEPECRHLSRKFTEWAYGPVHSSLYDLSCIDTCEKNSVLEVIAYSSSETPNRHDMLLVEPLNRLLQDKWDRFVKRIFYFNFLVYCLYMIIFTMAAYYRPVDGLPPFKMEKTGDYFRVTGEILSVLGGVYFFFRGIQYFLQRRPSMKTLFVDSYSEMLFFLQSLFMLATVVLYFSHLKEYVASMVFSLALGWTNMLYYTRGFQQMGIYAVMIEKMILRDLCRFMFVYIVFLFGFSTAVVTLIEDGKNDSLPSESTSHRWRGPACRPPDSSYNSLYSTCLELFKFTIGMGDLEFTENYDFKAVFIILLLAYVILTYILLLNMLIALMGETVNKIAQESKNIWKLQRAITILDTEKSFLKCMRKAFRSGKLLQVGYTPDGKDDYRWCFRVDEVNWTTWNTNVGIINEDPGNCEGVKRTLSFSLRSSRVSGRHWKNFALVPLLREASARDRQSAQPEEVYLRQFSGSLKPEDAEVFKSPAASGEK
# Sequence of Mitogen-activated protein kinase 14 (Homo sapiens) (Q16539 whole entry): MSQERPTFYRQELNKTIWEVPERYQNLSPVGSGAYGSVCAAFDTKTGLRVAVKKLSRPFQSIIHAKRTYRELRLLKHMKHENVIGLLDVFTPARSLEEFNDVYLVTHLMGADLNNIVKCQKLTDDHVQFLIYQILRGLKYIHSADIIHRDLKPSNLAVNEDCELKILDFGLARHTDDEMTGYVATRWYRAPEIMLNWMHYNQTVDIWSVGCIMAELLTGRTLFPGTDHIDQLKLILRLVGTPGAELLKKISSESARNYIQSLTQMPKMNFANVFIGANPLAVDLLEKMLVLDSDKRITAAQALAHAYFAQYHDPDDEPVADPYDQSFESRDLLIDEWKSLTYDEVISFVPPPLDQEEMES
# Sequence of hERG (KCNH2) (Q12809 whole entry): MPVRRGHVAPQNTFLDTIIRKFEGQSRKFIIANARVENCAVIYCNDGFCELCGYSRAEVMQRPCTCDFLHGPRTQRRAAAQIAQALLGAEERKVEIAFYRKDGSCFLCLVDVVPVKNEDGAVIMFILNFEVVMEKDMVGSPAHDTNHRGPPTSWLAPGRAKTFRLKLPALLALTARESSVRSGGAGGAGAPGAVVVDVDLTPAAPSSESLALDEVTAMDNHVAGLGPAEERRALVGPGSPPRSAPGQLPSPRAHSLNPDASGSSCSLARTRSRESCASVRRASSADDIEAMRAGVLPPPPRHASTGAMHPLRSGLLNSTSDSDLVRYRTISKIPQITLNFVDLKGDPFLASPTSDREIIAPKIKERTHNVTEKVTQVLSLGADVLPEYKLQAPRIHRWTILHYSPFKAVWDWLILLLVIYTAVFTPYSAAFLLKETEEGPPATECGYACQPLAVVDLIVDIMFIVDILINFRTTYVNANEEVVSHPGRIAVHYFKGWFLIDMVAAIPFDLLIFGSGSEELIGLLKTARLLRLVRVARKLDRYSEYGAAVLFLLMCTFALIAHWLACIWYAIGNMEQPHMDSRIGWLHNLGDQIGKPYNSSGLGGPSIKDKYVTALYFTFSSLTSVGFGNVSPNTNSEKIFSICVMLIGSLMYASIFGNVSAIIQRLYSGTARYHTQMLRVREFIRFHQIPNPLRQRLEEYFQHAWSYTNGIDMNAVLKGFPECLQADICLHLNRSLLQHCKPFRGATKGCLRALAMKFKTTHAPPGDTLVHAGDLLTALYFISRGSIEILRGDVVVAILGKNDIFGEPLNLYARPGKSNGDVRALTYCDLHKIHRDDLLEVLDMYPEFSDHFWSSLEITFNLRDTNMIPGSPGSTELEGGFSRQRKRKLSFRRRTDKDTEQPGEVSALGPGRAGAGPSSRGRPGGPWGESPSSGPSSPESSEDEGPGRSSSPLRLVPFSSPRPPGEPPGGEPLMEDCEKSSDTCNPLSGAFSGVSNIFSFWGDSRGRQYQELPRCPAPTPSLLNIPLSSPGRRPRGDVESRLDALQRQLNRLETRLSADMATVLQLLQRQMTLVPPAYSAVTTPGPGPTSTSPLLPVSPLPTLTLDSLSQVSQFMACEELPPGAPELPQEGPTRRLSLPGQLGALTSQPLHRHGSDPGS
# Sequence of Transient receptor potential cation channel subfamily V member 1 (Rattus norvegicus, UniProt O35433) (O35433 whole entry): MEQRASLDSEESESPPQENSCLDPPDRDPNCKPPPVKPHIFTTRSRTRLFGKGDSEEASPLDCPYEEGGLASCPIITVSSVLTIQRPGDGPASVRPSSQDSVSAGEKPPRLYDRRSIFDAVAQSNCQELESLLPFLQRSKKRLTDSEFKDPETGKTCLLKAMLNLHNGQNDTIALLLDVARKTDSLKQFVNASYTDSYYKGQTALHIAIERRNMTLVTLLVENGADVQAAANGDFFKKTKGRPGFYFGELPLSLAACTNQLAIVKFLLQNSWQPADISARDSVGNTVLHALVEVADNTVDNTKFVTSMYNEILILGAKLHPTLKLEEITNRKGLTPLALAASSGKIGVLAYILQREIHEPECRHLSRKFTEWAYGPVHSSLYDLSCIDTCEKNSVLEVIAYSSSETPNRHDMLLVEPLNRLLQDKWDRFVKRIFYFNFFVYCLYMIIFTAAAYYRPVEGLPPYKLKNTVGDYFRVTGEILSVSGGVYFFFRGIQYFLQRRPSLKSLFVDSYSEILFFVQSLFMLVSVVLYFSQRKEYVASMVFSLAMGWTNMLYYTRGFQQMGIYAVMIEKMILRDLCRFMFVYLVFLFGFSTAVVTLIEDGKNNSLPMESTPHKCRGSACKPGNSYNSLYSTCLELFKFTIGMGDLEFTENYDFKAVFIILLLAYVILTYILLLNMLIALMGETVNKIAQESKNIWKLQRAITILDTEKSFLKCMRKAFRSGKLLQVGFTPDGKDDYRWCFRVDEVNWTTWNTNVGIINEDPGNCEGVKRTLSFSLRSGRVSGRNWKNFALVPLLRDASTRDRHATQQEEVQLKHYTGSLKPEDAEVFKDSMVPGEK
# Sequence of Mitogen-activated protein kinase 3 (P27361 whole entry): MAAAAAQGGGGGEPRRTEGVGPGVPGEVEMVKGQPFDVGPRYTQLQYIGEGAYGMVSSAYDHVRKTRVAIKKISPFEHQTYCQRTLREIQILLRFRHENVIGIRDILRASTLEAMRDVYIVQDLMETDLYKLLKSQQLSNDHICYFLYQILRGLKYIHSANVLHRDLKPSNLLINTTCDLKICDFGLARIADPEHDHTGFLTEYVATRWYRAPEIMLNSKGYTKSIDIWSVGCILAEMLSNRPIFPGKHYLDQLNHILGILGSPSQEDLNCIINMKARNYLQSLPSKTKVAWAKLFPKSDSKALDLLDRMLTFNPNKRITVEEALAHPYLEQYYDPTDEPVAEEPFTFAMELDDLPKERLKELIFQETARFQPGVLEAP
smiles,measurement,setting,value
FC(F)(F)c1ccc(Nc2ccnc3cc(-c4ncccc4C(F)(F)F)ccc23)nc1,IC50,[1],1.65 nM
same,solubility at 4 h,[2],34 µg/mL
FC(F)(F)c1ccc(Nc2ccnc3cc(-c4ncccc4C(F)(F)F)cnc23)nc1,IC50,[1],308 nM
same,solubility at 4 h,[2],38 µg/mL
FC(F)(F)c1ccc(Nc2ccnc3nc(-c4ncccc4C(F)(F)F)ccc23)nc1,AUC(0-t) at 24 h,[3],22.6 µM·h
same,inhibition at 10 µM,hERG (KCNH2),47%
same,inhibition,[4],inactive
same,Tmax,[5],1.1 h
same,IC50,[1],2.2 nM
same,bioavailability,[6],52%
same,concentration at 2 h,[7],390 nM
same,Activity,Rattus norvegicus [8],Non-toxic
same,Vd,[9],3.9 L/kg
same,Tmax,[10],3.33 h
same,concentration at 2 h,[11],1330 nM
same,Tmax,[12],6 h
same,Kp at 1 h,[13],0.3
same,inhibition,[14],inactive
same,fraction unbound,[15],0.107
same,fraction unbound,Homo sapiens [16],0.065
same,concentration at 2 h,[17],5230 nM
same,concentration at 1 h,[18],1400 nM
same,fraction unbound,Homo sapiens [19],0.065
same,inhibition,[20],inactive
same,Cmax,[21],2870 nM
same,concentration at 2 h,[22],3260 nM
same,Activity,Rattus norvegicus [23],Non-toxic
same,solubility thermodynamic,[24],2 µg/mL
same,concentration at 2 h,[25],380 nM
same,concentration at 2 h,[26],100 nM
same,Tmax,[27],1.1 h
same,concentration at 2 h,[28],230 nM
same,AUC(0-t) at 24 h,[29],0.6 µM·h
same,concentration at 1 h,[30],60 nM
same,clearance,[31],34 mL/min/kg
same,Activity,Rattus norvegicus [32],Non-toxic
same,AUC(0-t) at 24 h,[33],204 µM·h
same,half-life,[34],1.4 h
same,Cmax,[35],240 nM
same,solubility at 4 h,[2],40 µg/mL
same,IC50,[36],3.25 nM
same,concentration at 2 h,[37],930 nM
same,Activity,Rattus norvegicus [38],Active
same,Ratio,LLC-PK1,1.7
same,inhibition,[39],inactive
same,inhibition,[40],inactive
same,Activity,Rattus norvegicus [41],Dose-dependent effect
same,IC50,[42],980 nM
same,Papp,MDR1,29.8 ×10⁻⁶ cm/s
same,Activity,Rattus norvegicus [43],Active
same,Cmax,[44],12900 nM
same,concentration at 1 h,[45],300 nM
same,"remaining at 10 min, 1 µM",[46],100%
same,IC50,[47],3000 nM
same,LBF,Rattus norvegicus [48],45%
same,fraction unbound,[49],0.107
same,concentration at 2 h,[50],2300 nM
FC(F)(F)c1ccc(Nc2ccnc3nc(-c4ncccc4C(F)(F)F)ccc23)cc1,IC50,[1],6.1 nM
same,solubility at 4 h,[2],24 µg/mL
COCc1nc(Nc2ccc(C(F)(F)F)cc2)c2ccc(-c3ncccc3C(F)(F)F)cc2n1,minimal effective dose,Rattus norvegicus [51],0.3 mg/kg
